Laboratory results taken from ChEMBL document CHEMBL3585304, “Synthesis and evaluation of tamoxifen derivatives with a long alkyl side chain as selective estrogen receptor down-regulators” (Bioorg Med Chem, 2015).
The source made the active and inactive calls. The rule behind the calls is not given here.

What was measured:
Estrogen receptor = molecular target: T1, Estrogen receptor (Homo sapiens, UniProt P03372); assay: Inhibition of ERalpha (unknown origin) by fluorescence polarization-based competition binding assay
T1 sequence (P03372 whole entry): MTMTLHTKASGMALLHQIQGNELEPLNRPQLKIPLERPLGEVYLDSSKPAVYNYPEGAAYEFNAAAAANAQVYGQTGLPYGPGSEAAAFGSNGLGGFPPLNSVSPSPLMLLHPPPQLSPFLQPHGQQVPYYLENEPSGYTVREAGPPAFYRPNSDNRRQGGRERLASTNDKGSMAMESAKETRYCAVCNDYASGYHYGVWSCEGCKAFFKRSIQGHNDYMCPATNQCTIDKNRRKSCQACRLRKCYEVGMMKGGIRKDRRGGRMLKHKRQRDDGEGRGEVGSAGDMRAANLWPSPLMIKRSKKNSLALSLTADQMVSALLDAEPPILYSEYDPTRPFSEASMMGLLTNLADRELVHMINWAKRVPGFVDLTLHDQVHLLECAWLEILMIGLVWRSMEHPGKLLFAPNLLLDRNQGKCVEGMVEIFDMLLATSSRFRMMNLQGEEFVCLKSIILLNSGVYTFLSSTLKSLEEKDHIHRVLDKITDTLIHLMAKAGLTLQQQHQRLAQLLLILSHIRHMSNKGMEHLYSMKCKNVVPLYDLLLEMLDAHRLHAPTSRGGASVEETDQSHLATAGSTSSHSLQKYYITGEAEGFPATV

MCF7 [1] = assay: Reduction in endogenous ERalpha expression in human MCF7 cells at 10 uM after 6 hrs by Western blot analysis; format: functional, cell-based
Outline: (§1)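 MCF-7 cells exposed to compounds (10 µM shown for the chain-length series) for 6 h. Cells lysed in 1% SDS, 0.1 M Tris–HCl pH 7.0, 10% glycerol and boiled 10 min. Protein measured by BCA, and equal amounts run on SDS–PAGE, transferred to PVDF and immunoblotted for endogenous ERα.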

MCF7 [2] = assay: Reduction in endogenous ERalpha expression in human MCF7 cells after 6 hrs by Western blot analysis; format: functional, cell-based; outline: as §1
MCF7 [3] = assay: Reduction in endogenous ERalpha expression in human MCF7 cells at 0.1 to 1 uM after 6 hrs by Western blot analysis in presence of 10 uM MG132 proteasome inhibitor; format: functional, cell-based
Outline: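 MCF-7 cells incubated 6 h with graded compound concentrations, with or without proteasome inhibitor MG132 (10 µM). Lysis in 1% SDS, 0.1 M Tris–HCl pH 7.0, 10% glycerol, then boiling 10 min. BCA protein assay, equal loading on SDS–PAGE, PVDF transfer, and Western blot detection of ERα.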

| Compound | IC50 (Estrogen receptor) [nM] | inhibition (MCF7 [1]) | inhibition (MCF7 [2]) | inhibition (MCF7 [3]) |
| --- | --- | --- | --- | --- |
| CCCCCCCCCCCCCCCCCCNCCOc1ccc(/C(=C(/CC)c2ccccc2)c2ccc(O)cc2)cc1 | > 100000 | – | – | – |
| CC/C(=C(\c1ccc(O)cc1)c1ccc(OCCNCCCCCCCCCCO)cc1)c1ccccc1 | 210 | inactive | – | – |
| CCCCCCCCCCNCCOc1ccc(/C(=C(/CC)c2ccccc2)c2ccc(O)cc2)cc1 | 3.6 | Active | – | – |
| CCCCCCCCCCCCCCCCNCCOc1ccc(/C(=C(/CC)c2ccccc2)c2ccc(O)cc2)cc1 | 4.8 | inactive | – | – |
| CC/C(=C(\c1ccc(O)cc1)c1ccc(OCCNC)cc1)c1ccccc1 | – | inactive | – | – |
| CCCCCCCCNCCOc1ccc(/C(=C(/CC)c2ccccc2)c2ccc(O)cc2)cc1 | 53 | inactive | – | – |
| CCCCCCCCCCCCCCNCCOc1ccc(/C(=C(/CC)c2ccccc2)c2ccc(O)cc2)cc1 | 11 | inactive | – | – |
| CC/C(=C(\c1ccc(O)cc1)c1ccc(OCCNCCCCCCCCCCF)cc1)c1ccccc1 | 3.4 | Active | Dose-dependent effect | inactive |
| CCC(=C(c1ccc(O)cc1)c1ccc(OCCN(C)C)cc1)c1ccccc1 | – | inactive | – | – |
| CCCCCCNCCOc1ccc(/C(=C(/CC)c2ccccc2)c2ccc(O)cc2)cc1 | 151 | inactive | – | – |
| CCCCCCCCCCCCNCCOc1ccc(/C(=C(/CC)c2ccccc2)c2ccc(O)cc2)cc1 | 14 | – | – | – |
